From ChEMBL document CHEMBL1148725, “2,2,2-Trichloro-N-({2-[2-(dimethylamino)ethyl]-1,3-dioxo-2,3-dihydro-1H-benzo[de]isoquinolin- 5-yl}carbamoyl)acetamide (UNBS3157), a novel nonhematotoxic naphthalimide derivative with potent antitumor activity” (J Med Chem, 2007)

System: not listed separately
Experiment: Antiproliferative activity against Hs683 cells after 72 hrs by MTT assay
Type: functional, cell-based, Homo sapiens, Hs 683
Conditions: Homo sapiens, Hs 683, 72 h
Summary of the method: (§1)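 Cells cultured with each compound for three days; growth then read by the MTT colorimetric assay and reported as IC50 (µM).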

First: CN(C)CCN1C(=O)c2cccc3cc(NC(=S)NCc4ccc5c(c4)OCO5)cc(c23)C1=O
Second: CN(C)CCN1C(=O)c2cccc3cc(NC(=O)Nc4ccc5c(c4)OCO5)cc(c23)C1=O
The IC50 of the first is higher: over 10 µM for the first, 5.8 µM for the second. The second is the more potent here.

`CN(C)CCN1C(=O)c2cccc3cc(NC(=O)Nc4cc5c6c(cccc6c4)C(=O)N(CCN(C)C)C5=O)cc(c23)C1=O` and `CN(C)CCN1C(=O)c2cccc3cc(NC(=O)Nc4ccc(C#N)cc4)cc(c23)C1=O` are the same in IC50: 5 µM for the first, 5 µM for the second.

Going from `CN(C)CCN1C(=O)c2cccc3cccc(c23)C1=O` to `CN(C)CCN1C(=O)c2cccc3cc(/N=C\c4ccc(C#N)cc4)cc(c23)C1=O`, the IC50 rises from 6.9 µM to over 10 µM. The first is the more potent here.

`CCOC(=O)CCC(=O)Nc1cc2c3c(cccc3c1)C(=O)N(CCN(C)C)C2=O` and `CN(C)CCN1C(=O)c2cccc3cc(NCc4ccccc4O[C@H]4O[C@H](CO)[C@@H](O)[C@H](O)[C@H]4O)cc(c23)C1=O.Cl` cannot be ordered by IC50: over 10 µM for the first, over 10 µM for the second.

System: not listed separately
Experiment: Antiproliferative activity against U373MG cells after 72 hrs by MTT assay
Type: functional, cell-based, Homo sapiens, U-373MG ATCC
Conditions: Homo sapiens, U373 MG, 72 h
Summary of the method: as §1

Going from `CN(C)CCN1C(=O)c2cccc3cc(NC(=S)NCc4ccc5c(c4)OCO5)cc(c23)C1=O` to `CN(C)CCN1C(=O)c2cccc3cc(NC(=O)Nc4ccc5c(c4)OCO5)cc(c23)C1=O`, the IC50 falls from over 10 µM to 1.4 µM.

Compared with `CN(C)CCN1C(=O)c2cccc3cc(NC(=O)Nc4cc5c6c(cccc6c4)C(=O)N(CCN(C)C)C5=O)cc(c23)C1=O`, `CN(C)CCN1C(=O)c2cccc3cc(NC(=O)Nc4ccc(C#N)cc4)cc(c23)C1=O` is 4-fold lower in IC50: 3.6 µM for the first, 0.9 µM for the second. The second is the more potent here.

First: CN(C)CCN1C(=O)c2cccc3cccc(c23)C1=O
Second: CN(C)CCN1C(=O)c2cccc3cc(/N=C\c4ccc(C#N)cc4)cc(c23)C1=O
The IC50 of the first is 1.8-fold higher: 7.5 µM for the first, 4.2 µM for the second. The second is the more potent here.

`CCOC(=O)CCC(=O)Nc1cc2c3c(cccc3c1)C(=O)N(CCN(C)C)C2=O` and `CN(C)CCN1C(=O)c2cccc3cc(NCc4ccccc4O[C@H]4O[C@H](CO)[C@@H](O)[C@H](O)[C@H]4O)cc(c23)C1=O.Cl` cannot be ordered by IC50: over 10 µM for the first, over 10 µM for the second.

System: HCT-15
Experiment: Antiproliferative activity against HCT15 cells after 72 hrs by MTT assay
Type: functional, cell-based, Homo sapiens
Conditions: Homo sapiens, HCT-15, 72 h
Summary of the method: as §1

Going from `CN(C)CCN1C(=O)c2cccc3cc(NC(=S)NCc4ccc5c(c4)OCO5)cc(c23)C1=O` to `CN(C)CCN1C(=O)c2cccc3cc(NC(=O)Nc4ccc5c(c4)OCO5)cc(c23)C1=O`, the IC50 falls from over 10 µM to 7.7 µM. The second is the more potent here.

Going from `CN(C)CCN1C(=O)c2cccc3cc(NC(=O)Nc4cc5c6c(cccc6c4)C(=O)N(CCN(C)C)C5=O)cc(c23)C1=O` to `CN(C)CCN1C(=O)c2cccc3cc(NC(=O)Nc4ccc(C#N)cc4)cc(c23)C1=O`, the IC50 rises from 4.6 µM to 9.7 µM (2.1-fold).

`CN(C)CCN1C(=O)c2cccc3cccc(c23)C1=O` and `CN(C)CCN1C(=O)c2cccc3cc(/N=C\c4ccc(C#N)cc4)cc(c23)C1=O` are within 1.5-fold of each other in IC50: 9.2 µM for the first, 9.9 µM for the second.

`CCOC(=O)CCC(=O)Nc1cc2c3c(cccc3c1)C(=O)N(CCN(C)C)C2=O` and `CN(C)CCN1C(=O)c2cccc3cc(NCc4ccccc4O[C@H]4O[C@H](CO)[C@@H](O)[C@H](O)[C@H]4O)cc(c23)C1=O.Cl` cannot be ordered by IC50: over 10 µM for the first, over 10 µM for the second.

System: LoVo
Experiment: Antiproliferative activity against LoVo cells after 72 hrs by MTT assay
Type: functional, cell-based, Homo sapiens
Conditions: Homo sapiens, LoVo, 72 h
Summary of the method: as §1

Compared with `CN(C)CCN1C(=O)c2cccc3cc(NC(=S)NCc4ccc5c(c4)OCO5)cc(c23)C1=O`, `CN(C)CCN1C(=O)c2cccc3cc(NC(=O)Nc4ccc5c(c4)OCO5)cc(c23)C1=O` is lower in IC50: over 10 µM for the first, 4.4 µM for the second. The second is the more potent here.

Going from `CN(C)CCN1C(=O)c2cccc3cc(NC(=O)Nc4cc5c6c(cccc6c4)C(=O)N(CCN(C)C)C5=O)cc(c23)C1=O` to `CN(C)CCN1C(=O)c2cccc3cc(NC(=O)Nc4ccc(C#N)cc4)cc(c23)C1=O`, the IC50 rises from 2.8 µM to 4.2 µM (1.5-fold).

`CN(C)CCN1C(=O)c2cccc3cccc(c23)C1=O` and `CN(C)CCN1C(=O)c2cccc3cc(/N=C\c4ccc(C#N)cc4)cc(c23)C1=O` are within 1.5-fold of each other in IC50: 4.7 µM for the first, 4.1 µM for the second.

`CCOC(=O)CCC(=O)Nc1cc2c3c(cccc3c1)C(=O)N(CCN(C)C)C2=O` and `CN(C)CCN1C(=O)c2cccc3cc(NCc4ccccc4O[C@H]4O[C@H](CO)[C@@H](O)[C@H](O)[C@H]4O)cc(c23)C1=O.Cl` cannot be ordered by IC50: over 10 µM for the first, over 10 µM for the second.

System: A549
Experiment: Antiproliferative activity against A549 cells after 72 hrs by MTT assay
Type: functional, cell-based, Homo sapiens
Conditions: Homo sapiens, A549, 72 h
Summary of the method: as §1

Compared with `CN(C)CCN1C(=O)c2cccc3cc(NC(=S)NCc4ccc5c(c4)OCO5)cc(c23)C1=O`, `CN(C)CCN1C(=O)c2cccc3cc(NC(=O)Nc4ccc5c(c4)OCO5)cc(c23)C1=O` is lower in IC50: over 10 µM for the first, 5.5 µM for the second. The second is the more potent here.

`CN(C)CCN1C(=O)c2cccc3cc(NC(=O)Nc4cc5c6c(cccc6c4)C(=O)N(CCN(C)C)C5=O)cc(c23)C1=O` and `CN(C)CCN1C(=O)c2cccc3cc(NC(=O)Nc4ccc(C#N)cc4)cc(c23)C1=O` are within 1.5-fold of each other in IC50: 3.6 µM for the first, 3.5 µM for the second.

`CN(C)CCN1C(=O)c2cccc3cccc(c23)C1=O` and `CN(C)CCN1C(=O)c2cccc3cc(/N=C\c4ccc(C#N)cc4)cc(c23)C1=O` are within 1.5-fold of each other in IC50: 5.6 µM for the first, 7.7 µM for the second.

`CCOC(=O)CCC(=O)Nc1cc2c3c(cccc3c1)C(=O)N(CCN(C)C)C2=O` and `CN(C)CCN1C(=O)c2cccc3cc(NCc4ccccc4O[C@H]4O[C@H](CO)[C@@H](O)[C@H](O)[C@H]4O)cc(c23)C1=O.Cl` cannot be ordered by IC50: over 10 µM for the first, over 10 µM for the second.

System: MCF7
Experiment: Antiproliferative activity against MCF7 cells after 72 hrs by MTT assay
Type: functional, cell-based, Homo sapiens
Conditions: Homo sapiens, MCF7, 72 h
Summary of the method: as §1

Compared with `CN(C)CCN1C(=O)c2cccc3cc(NC(=S)NCc4ccc5c(c4)OCO5)cc(c23)C1=O`, `CN(C)CCN1C(=O)c2cccc3cc(NC(=O)Nc4ccc5c(c4)OCO5)cc(c23)C1=O` is lower in IC50: over 10 µM for the first, 6.6 µM for the second.

First: CN(C)CCN1C(=O)c2cccc3cc(NC(=O)Nc4cc5c6c(cccc6c4)C(=O)N(CCN(C)C)C5=O)cc(c23)C1=O
Second: CN(C)CCN1C(=O)c2cccc3cc(NC(=O)Nc4ccc(C#N)cc4)cc(c23)C1=O
The IC50 of the first is 1.5-fold higher: 4.8 µM for the first, 3.1 µM for the second. The second is the more potent here.

`CN(C)CCN1C(=O)c2cccc3cccc(c23)C1=O` and `CN(C)CCN1C(=O)c2cccc3cc(/N=C\c4ccc(C#N)cc4)cc(c23)C1=O` are within 1.5-fold of each other in IC50: 10 µM for the first, 7.4 µM for the second.

`CCOC(=O)CCC(=O)Nc1cc2c3c(cccc3c1)C(=O)N(CCN(C)C)C2=O` and `CN(C)CCN1C(=O)c2cccc3cc(NCc4ccccc4O[C@H]4O[C@H](CO)[C@@H](O)[C@H](O)[C@H]4O)cc(c23)C1=O.Cl` cannot be ordered by IC50: over 10 µM for the first, over 10 µM for the second.

System: not listed separately
Experiment: Toxicity in ip dosed B6D2F1 mouse
Type: organism-based
Conditions: in vivo
Summary of the method: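 Acute MTD was set by a single i.p. dose to groups of three healthy female B6D2F1 mice, at 2.5, 5, 10, 20, 40, 80 and 160 mg/kg. The MTD is the dose just below the lowest dose that killed at least one mouse.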

`CN(C)CCN1C(=O)c2cccc3cc(NC(=S)NCc4ccc5c(c4)OCO5)cc(c23)C1=O` and `CN(C)CCN1C(=O)c2cccc3cc(NC(=O)Nc4ccc5c(c4)OCO5)cc(c23)C1=O` cannot be ordered by MTD: over 80 mg/kg for the first, over 80 mg/kg for the second.

First: CN(C)CCN1C(=O)c2cccc3cc(NC(=O)Nc4cc5c6c(cccc6c4)C(=O)N(CCN(C)C)C5=O)cc(c23)C1=O
Second: CN(C)CCN1C(=O)c2cccc3cc(NC(=O)Nc4ccc(C#N)cc4)cc(c23)C1=O
The MTD of the first is lower: 40 mg/kg for the first, over 80 mg/kg for the second.

Compared with `CN(C)CCN1C(=O)c2cccc3cccc(c23)C1=O`, `CN(C)CCN1C(=O)c2cccc3cc(/N=C\c4ccc(C#N)cc4)cc(c23)C1=O` is higher in MTD: 40 mg/kg for the first, over 80 mg/kg for the second.

`CCOC(=O)CCC(=O)Nc1cc2c3c(cccc3c1)C(=O)N(CCN(C)C)C2=O` and `CN(C)CCN1C(=O)c2cccc3cc(NCc4ccccc4O[C@H]4O[C@H](CO)[C@@H](O)[C@H](O)[C@H]4O)cc(c23)C1=O.Cl` cannot be ordered by MTD: over 80 mg/kg for the first, over 80 mg/kg for the second.

System: L1210
Experiment: Antitumor activity in L1210 cells xenografted B6D2F1 mouse at 20 mg/kg, ip relative to control
Type: functional
Conditions: route intraperitoneal
Summary of the method: (§2)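 Mice grafted with L1210 leukaemia cells on day 0, then dosed i.p. four times weekly on days 1-4 and 8-11. Five mice per group. Outcome is %T/C, the median survival of treated over control. Kruskal-Wallis test followed by Dunn comparisons against control.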

`CN(C)CCN1C(=O)c2cccc3cc(NC(=O)Nc4cc5c6c(cccc6c4)C(=O)N(CCN(C)C)C5=O)cc(c23)C1=O` showed an Activity of 124%.

System: L1210
Experiment: Antitumor activity in L1210 cells xenografted B6D2F1 mouse at 40 mg/kg, ip relative to control
Type: functional
Conditions: route intraperitoneal
Summary of the method: as §2

Molecule `CN(C)CCN1C(=O)c2cccc3cc(NCc4ccccc4O[C@H]4O[C@H](CO)[C@@H](O)[C@H](O)[C@H]4O)cc(c23)C1=O.Cl` has an Activity of 129%.

System: L1210
Experiment: Antitumor activity in L1210 cells xenografted B6D2F1 mouse at 80 mg/kg, ip relative to control
Type: functional
Conditions: route intraperitoneal
Summary of the method: as §2

In order of rising Activity:
1. CN(C)CCN1C(=O)c2cccc3cc(/N=C\c4ccc(C#N)cc4)cc(c23)C1=O  135%
2. CN(C)CCN1C(=O)c2cccc3cccc(c23)C1=O  156%
3. CCOC(=O)CCC(=O)Nc1cc2c3c(cccc3c1)C(=O)N(CCN(C)C)C2=O  156%
4. CN(C)CCN1C(=O)c2cccc3cc(NC(=O)Nc4ccc5c(c4)OCO5)cc(c23)C1=O  187%
5. CN(C)CCN1C(=O)c2cccc3cc(NC(=O)Nc4ccc(C#N)cc4)cc(c23)C1=O  207%
